Test results published in ChEMBL document CHEMBL2384906, “Biological activity, design, synthesis and structure activity relationship of some novel derivatives of curcumin containing sulfonamides” (Eur J Med Chem, 2013).
≈ marks a conversion by molar mass, not a printed value.

Columns and labels:
[1] = system: Staphylococcus aureus; experiment: Antimicrobial activity against Staphylococcus aureus ATCC 11632 assessed as diameter of inhibition zone at 40 uM after 24 hrs by Kirby -Baur disc diffusion method; format: functional; details: ATCC 11632, 24 h, read-out: DIZ
Summary of the method: (§1)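 Kirby-Bauer disc diffusion was used. Acetone stocks (160 µM) were serially doubled down to 80, 40 and 20 µM. 4 µL of each went onto 5 mm sterile paper discs, which were dried 30 min at 50 °C. Inoculum was 1.5 × 10⁸ CFU/mL diluted to 3 × 10² CFU/mL, and 50 µL was spread on Mueller-Hinton agar. After 24 h at 37 °C the inhibition-zone diameter was measured. Ciprofloxacin served as positive control.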

[2] = system: QG-56; experiment: Cytotoxicity against human QG56 cells after 24 hrs by MTT assay; format: functional, cell-based
Summary of the method: (§2)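 The MTT assay seeded 5 × 10⁴ cells per well and grew them 24 h in RPMI 1640 with compound at 2.5–200 µM. Medium without cells was the blank and adriamycin the positive control. MTT was added for 4 h at 37 °C, formazan was solubilised, and absorbance was read at 570 nm. IC50 is the concentration that cuts viability 50% against untreated cells.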

[3] = system: Aspergillus flavus; experiment: Antifungal activity against Aspergillus flavus MTCC 1021 assessed as zone of inhibition at 80 uM after 48 hrs by disc diffusion method; format: functional; details: MTCC 1021, 48 h, read-out: IZ
Summary of the method: (§3)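 Spores from 4-day potato dextrose agar cultures, suspended in sterile water at 1.5 × 10⁵ CFU/mL. 0.2 mL was spread on potato dextrose agar. 5 mm filter-paper discs soaked with test compound were laid on the lawn. Incubation was 48 h at 28 °C, then the inhibition zone was measured in mm. Fluconazole was the positive control and acetone the negative control.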

[4] = system: Salmonella typhi; experiment: Antimicrobial activity against Salmonella typhi ATCC 23564 after 24 hrs by broth micro serial dilution method; format: functional, Salmonella enterica subsp. enterica serovar Typhi; details: Salmonella enterica, ATCC 23564, 24 h
[5] = system: Pseudomonas aeruginosa; experiment: Antimicrobial activity against Pseudomonas aeruginosa ATCC 15499 assessed as diameter of inhibition zone at 40 uM after 24 hrs by Kirby -Baur disc diffusion method; format: functional; details: ATCC 15499, 24 h, read-out: DIZ; summary of the method: as §1
[6] = system: Bacillus cereus; experiment: Antimicrobial activity against Bacillus cereus MTCC 7350 assessed as diameter of inhibition zone at 40 uM after 24 hrs by Kirby -Baur disc diffusion method; format: functional; details: MTCC 7350, 24 h, read-out: DIZ; summary of the method: as §1
[7] = system: Pseudomonas aeruginosa; experiment: Antimicrobial activity against Pseudomonas aeruginosa ATCC 15499 assessed as diameter of inhibition zone at 20 uM after 24 hrs by Kirby -Baur disc diffusion method; format: functional; details: ATCC 15499, 24 h, read-out: DIZ; summary of the method: as §1
[8] = system: Bacillus cereus; experiment: Antimicrobial activity against Bacillus cereus MTCC 7350 after 24 hrs by broth micro serial dilution method; format: functional; details: MTCC 7350, 24 h
Summary of the method: (§4)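 This was broth microdilution in autoclaved Mueller-Hinton broth. 150 µL of compound per well was serially diluted […], and 50 µL of test organism was added. Plates were incubated 24 h at 37 °C and optical density was read.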

[9] = system: Aspergillus niger; experiment: Antifungal activity against Aspergillus niger MTCC 1108 assessed as zone of inhibition at 80 uM after 48 hrs by disc diffusion method; format: functional; details: MTCC 1108, 48 h, read-out: IZ; summary of the method: as §3
[10] = system: Aspergillus niger; experiment: Antifungal activity against Aspergillus niger MTCC 1108 assessed as zone of inhibition at 40 uM after 48 hrs by disc diffusion method; format: functional; details: MTCC 1108, 48 h, read-out: IZ; summary of the method: as §3
[11] = system: Aspergillus flavus; experiment: Antifungal activity against Aspergillus flavus MTCC 1021 assessed as zone of inhibition at 20 uM after 48 hrs by disc diffusion method; format: functional; details: MTCC 1021, 48 h, read-out: IZ; summary of the method: as §3
[12] = system: Salmonella typhi; experiment: Antimicrobial activity against Salmonella typhi ATCC 23564 assessed as diameter of inhibition zone at 80 uM after 24 hrs by Kirby -Baur disc diffusion method; format: functional, Salmonella enterica subsp. enterica serovar Typhi; details: Salmonella enterica, ATCC 23564, 24 h; read-out: DIZ
[13] = system: Curvularia lunata; experiment: Antifungal activity against Curvularia lunata MTCC 581 assessed as zone of inhibition at 20 uM after 48 hrs by disc diffusion method; format: functional; details: MTCC 581, 48 h, read-out: IZ; summary of the method: as §3
[14] = system: Trichoderma viride; experiment: Antifungal activity against Trichoderma viride MTCC 1107 assessed as zone of inhibition at 40 uM after 48 hrs by disc diffusion method; format: functional; details: MTCC 1107, 48 h, read-out: IZ; summary of the method: as §3
[15] = system: Staphylococcus aureus; experiment: Antimicrobial activity against Staphylococcus aureus ATCC 11632 assessed as diameter of inhibition zone at 20 uM after 24 hrs by Kirby -Baur disc diffusion method; format: functional; details: ATCC 11632, 24 h, read-out: DIZ; summary of the method: as §1
[16] = system: Escherichia coli; experiment: Antimicrobial activity against Escherichia coli ATCC 35218 after 24 hrs by broth micro serial dilution method; format: functional; details: ATCC 35218, 24 h; summary of the method: as §4
[17] = system: Mus musculus; experiment: Antiinflammatory activity in mouse assessed as inhibition of carrageenan-induced increase in paw volume at 200 mg/kg administered 1 hr prior to carrageenan challenge measured after 3 hrs relative to control; format: functional
Summary of the method: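 Mice were fasted 2 h and placed in groups of five. Controls received saline i.p. Phenylbutazone was given at 100 mg/kg i.p., curcumin at 200 mg/kg i.p., and derivatives at 200 mg/kg. After 1 h, 0.1 mL of 1% carrageenan in saline was injected subplantar into the right hind paw. Paw volume was followed by plethysmometer for 3 h, and % inhibition was calculated as (Vc − Vt)/Vc × 100.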

[18] = system: Curvularia lunata; experiment: Antifungal activity against Curvularia lunata MTCC 581 after 48 hrs; format: functional; details: MTCC 581, 48 h
[19] = system: Curvularia lunata; experiment: Antifungal activity against Curvularia lunata MTCC 581 assessed as zone of inhibition at 40 uM after 48 hrs by disc diffusion method; format: functional; details: MTCC 581, 48 h, read-out: IZ; summary of the method: as §3
[20] = system: Escherichia coli; experiment: Antimicrobial activity against Escherichia coli ATCC 35218 assessed as diameter of inhibition zone at 40 uM after 24 hrs by Kirby -Baur disc diffusion method; format: functional; details: ATCC 35218, 24 h, read-out: DIZ; summary of the method: as §1
[21] = system: HCT-116; experiment: Cytotoxicity against human HCT116 cells after 24 hrs by MTT assay; format: functional, cell-based; summary of the method: as §2
[22] = system: Aspergillus flavus; experiment: Antifungal activity against Aspergillus flavus MTCC 1021 assessed as zone of inhibition at 40 uM after 48 hrs by disc diffusion method; format: functional; details: MTCC 1021, 48 h, read-out: IZ; summary of the method: as §3
[23] = system: Bacillus cereus; experiment: Antimicrobial activity against Bacillus cereus MTCC 7350 assessed as diameter of inhibition zone at 80 uM after 24 hrs by Kirby -Baur disc diffusion method; format: functional; details: MTCC 7350, 24 h, read-out: DIZ; summary of the method: as §1
[24] = system: Aspergillus niger; experiment: Antifungal activity against Aspergillus niger MTCC 1108 assessed as zone of inhibition at 20 uM after 48 hrs by disc diffusion method; format: functional; details: MTCC 1108, 48 h, read-out: IZ; summary of the method: as §3
[25] = system: Escherichia coli; experiment: Antimicrobial activity against Escherichia coli ATCC 35218 assessed as diameter of inhibition zone at 20 uM after 24 hrs by Kirby -Baur disc diffusion method; format: functional; details: ATCC 35218, 24 h, read-out: DIZ; summary of the method: as §1
[26] = system: HeLa; experiment: Cytotoxicity against human HeLa cells after 24 hrs by MTT assay; format: functional, cell-based; summary of the method: as §2
[27] = system: Aspergillus flavus; experiment: Antifungal activity against Aspergillus flavus MTCC 1021 after 48 hrs; format: functional; details: MTCC 1021, 48 h
[28] = system: Pseudomonas aeruginosa; experiment: Antimicrobial activity against Pseudomonas aeruginosa ATCC 15499 assessed as diameter of inhibition zone at 80 uM after 24 hrs by Kirby -Baur disc diffusion method; format: functional; details: ATCC 15499, 24 h, read-out: DIZ; summary of the method: as §1
[29] = system: Trichoderma viride; experiment: Antifungal activity against Trichoderma viride MTCC 1107 assessed as zone of inhibition at 80 uM after 48 hrs by disc diffusion method; format: functional; details: MTCC 1107, 48 h, read-out: IZ; summary of the method: as §3
[30] = system: Curvularia lunata; experiment: Antifungal activity against Curvularia lunata MTCC 581 assessed as zone of inhibition at 80 uM after 48 hrs by disc diffusion method; format: functional; details: MTCC 581, 48 h, read-out: IZ; summary of the method: as §3
[31] = system: Staphylococcus aureus; experiment: Antimicrobial activity against Staphylococcus aureus ATCC 11632 after 24 hrs by broth micro serial dilution method; format: functional; details: ATCC 11632, 24 h; summary of the method: as §4
[32] = system: Bacillus cereus; experiment: Antimicrobial activity against Bacillus cereus MTCC 7350 assessed as diameter of inhibition zone at 20 uM after 24 hrs by Kirby -Baur disc diffusion method; format: functional; details: MTCC 7350, 24 h, read-out: DIZ; summary of the method: as §1
[33] = system: Salmonella typhi; experiment: Antimicrobial activity against Salmonella typhi ATCC 23564 assessed as diameter of inhibition zone at 20 uM after 24 hrs by Kirby -Baur disc diffusion method; format: functional, Salmonella enterica subsp. enterica serovar Typhi; details: Salmonella enterica, ATCC 23564, 24 h; read-out: DIZ
[34] = system: Pseudomonas aeruginosa; experiment: Antimicrobial activity against Pseudomonas aeruginosa ATCC 15499 after 24 hrs by broth micro serial dilution method; format: functional; details: ATCC 15499, 24 h; summary of the method: as §4
[35] = system: Trichoderma viride; experiment: Antifungal activity against Trichoderma viride MTCC 1107 after 48 hrs; format: functional; details: MTCC 1107, 48 h
[36] = system: Trichoderma viride; experiment: Antifungal activity against Trichoderma viride MTCC 1107 assessed as zone of inhibition at 20 uM after 48 hrs by disc diffusion method; format: functional; details: MTCC 1107, 48 h, read-out: IZ; summary of the method: as §3
[37] = system: Staphylococcus aureus; experiment: Antimicrobial activity against Staphylococcus aureus ATCC 11632 assessed as diameter of inhibition zone at 80 uM after 24 hrs by Kirby -Baur disc diffusion method; format: functional; details: ATCC 11632, 24 h, read-out: DIZ; summary of the method: as §1
[38] = system: HepG2; experiment: Cytotoxicity against human HepG2 cells after 24 hrs by MTT assay; format: functional, cell-based; summary of the method: as §2
[39] = system: Salmonella typhi; experiment: Antimicrobial activity against Salmonella typhi ATCC 23564 assessed as diameter of inhibition zone at 40 uM after 24 hrs by Kirby -Baur disc diffusion method; format: functional, Salmonella enterica subsp. enterica serovar Typhi; details: Salmonella enterica, ATCC 23564, 24 h; read-out: DIZ
[40] = system: Aspergillus niger; experiment: Antifungal activity against Aspergillus niger MTCC 1108 after 48 hrs; format: functional; details: MTCC 1108, 48 h
[41] = system: Escherichia coli; experiment: Antimicrobial activity against Escherichia coli ATCC 35218 assessed as diameter of inhibition zone at 80 uM after 24 hrs by Kirby -Baur disc diffusion method; format: functional; details: ATCC 35218, 24 h, read-out: DIZ; summary of the method: as §1

COc1ccc(NS(=O)(=O)c2ccc(/N=C(\C=C\c3ccc(O)c(OC)c3)CC(/C=C/c3ccc(O)c(OC)c3)=N/c3ccc(S(=O)(=O)Nc4ccc(OC)nn4)cc3)cc2)nn1
zone of inhibition at 40 µM [1]: 19 mm
IC50 [2]: 50 µM
zone of inhibition at 80 µM [3]: 13 mm
MIC [4]: 40 µM (≈ 35.7 µg/mL)
zone of inhibition at 40 µM [5]: 19 mm
zone of inhibition at 40 µM [6]: 17 mm
zone of inhibition at 20 µM [7]: 12 mm
MIC [8]: 40 µM (≈ 35.7 µg/mL)
zone of inhibition at 80 µM [9]: 12 mm
zone of inhibition at 40 µM [10]: 10 mm
zone of inhibition at 20 µM [11]: 9 mm
zone of inhibition at 80 µM [12]: 21 mm
zone of inhibition at 20 µM [13]: 12 mm
zone of inhibition at 40 µM [14]: 16 mm
zone of inhibition at 20 µM [15]: 11 mm
MIC [16]: 40 µM (≈ 35.7 µg/mL)
inhibition in vivo at 200 mg/kg [17]: 33.8%
MIC [18]: 20 µM (≈ 17.9 µg/mL)
zone of inhibition at 40 µM [19]: 15 mm
zone of inhibition at 40 µM [20]: 17 mm
IC50 [21]: 25 µM
zone of inhibition at 40 µM [22]: 11 mm
zone of inhibition at 80 µM [23]: 22 mm
zone of inhibition at 20 µM [24]: 8 mm
zone of inhibition at 20 µM [25]: 14 mm
IC50 [26]: 50 µM
MIC [27]: 80 µM (≈ 71.4 µg/mL)
zone of inhibition at 80 µM [28]: 22 mm
zone of inhibition at 80 µM [29]: 19 mm
zone of inhibition at 80 µM [30]: 18 mm
MIC [31]: 40 µM (≈ 35.7 µg/mL)
zone of inhibition at 20 µM [32]: 13 mm
zone of inhibition at 20 µM [33]: 14 mm
MIC [34]: 40 µM (≈ 35.7 µg/mL)
MIC [35]: 20 µM (≈ 17.9 µg/mL)
zone of inhibition at 20 µM [36]: 12 mm
zone of inhibition at 80 µM [37]: 21 mm
IC50 [38]: 50 µM
zone of inhibition at 40 µM [39]: 19 mm
MIC [40]: 40 µM (≈ 35.7 µg/mL)
zone of inhibition at 80 µM [41]: 19 mm
